Source: article PMC5035790 (Annals of Oncology, 2016)

System: patients with advanced solid tumors or non-Hodgkin's lymphoma
Experiment: Phase I dose-escalation study: safety, tolerability, MTD, adverse events
Type: in vivo, human
Outline: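 Adults with advanced solid tumours (plus NHL and type 2 diabetic expansion cohorts) received a 1-h IV infusion on days 1, 8 and 15 of 28-day cycles over 0.1–1.2 mg/kg. Accelerated titration escalated the dose by 100% per cohort. MTD was the highest dose given to six patients with ≤1 DLT. Fasting was 8 h pre- and 3 h post-start on cycle 1 day 1. AEs were assessed at planned times each cycle and at follow-up.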

COc1c(OCCCN2CCOCC2)ccc2c1N=C(NC(=O)c1cnc(N)nc1)N1CCN=C21 [copanlisib, Copanlisib]
dose-limiting toxicities (DLTs) (0.8 mg/kg dose-escalation cohort): no DLTs | dose modifications caused by drug-related AEs (14 of 57 patients): 25% | Any drug-related AE (NHL expansion, 0.8 mg/kg, n=9): 8 (89) n (%) | Drug-related AEs of grade 3 (NHL expansion, 0.8 mg/kg, n=9): 5 (56) n (%) | Drug-related AEs of grade 4 (NHL expansion, 0.8 mg/kg, n=9): 1 (11) n (%) | Drug-related diarrhea, all grades (NHL expansion, 0.8 mg/kg, n=9): 3 (33) n (%) | Drug-related diarrhea, grade 3 (NHL expansion, 0.8 mg/kg, n=9): 0 n (%) | Drug-related fatigue, all grades (NHL expansion, 0.8 mg/kg, n=9): 3 (33) n (%) | Drug-related fatigue, grade 3 (NHL expansion, 0.8 mg/kg, n=9): 0 n (%) | Drug-related hyperglycemia, all grades (NHL expansion, 0.8 mg/kg, n=9): 8 (89) n (%) | Drug-related hyperglycemia, grade 3 (NHL expansion, 0.8 mg/kg, n=9): 3 (33) n (%) | Drug-related hypertension, all grades (NHL expansion, 0.8 mg/kg, n=9): 3 (33) n (%) | Drug-related hypertension, grade 3 (NHL expansion, 0.8 mg/kg, n=9): 3 (33) n (%) | Drug-related nausea, all grades (NHL expansion, 0.8 mg/kg, n=9): 7 (78) n (%) | Drug-related nausea, grade 3 (NHL expansion, 0.8 mg/kg, n=9): 0 n (%) | Drug-related oral cavity mucositis, all grades (NHL expansion, 0.8 mg/kg, n=9): 3 (33) n (%) | Drug-related oral cavity mucositis, grade 3 (NHL expansion, 0.8 mg/kg, n=9): 0 n (%) | Drug-related rash/desquamation, all grades (NHL expansion, 0.8 mg/kg, n=9): 2 (22) n (%) | Drug-related rash/desquamation, grade 3 (NHL expansion, 0.8 mg/kg, n=9): 1 (11) n (%) | Drug-related vomiting, all grades (NHL expansion, 0.8 mg/kg, n=9): 1 (11) n (%) | Drug-related vomiting, grade 3 (NHL expansion, 0.8 mg/kg, n=9): 0 n (%) | Drug-related hyperglycemia, all grades (all patients, n=57, text): 63% | Drug-related hypertension, all grades (all patients, n=57, text): 21% | Drug-related hypertension, grade 3 (all patients, n=57, text): 14% | diarrhea, all-grade (all patients, n=57, text): 16% | diarrhea, grade ≥3 (all patients, n=57, text): 2% | drug-related rash, grade 3 (all patients, n=57, text): 7% | Drug-related nausea, all grades (all patients, n=57, text, all events grade ≤2): 37% | Any drug-related AE (cohort 1, 0.1 mg/kg, n=1): 1 (100) n (%) | Drug-related AEs of grade 3 (cohort 1, 0.1 mg/kg, n=1): 0 n (%) | Drug-related AEs of grade 4 (cohort 1, 0.1 mg/kg, n=1): 0 n (%) | Drug-related diarrhea, all grades (cohort 1, 0.1 mg/kg, n=1): 0 n (%) | Drug-related diarrhea, grade 3 (cohort 1, 0.1 mg/kg, n=1): 0 n (%) | Drug-related fatigue, all grades (cohort 1, 0.1 mg/kg, n=1): 0 n (%) | Drug-related fatigue, grade 3 (cohort 1, 0.1 mg/kg, n=1): 0 n (%) | Drug-related hyperglycemia, all grades (cohort 1, 0.1 mg/kg, n=1): 0 n (%) | Drug-related hyperglycemia, grade 3 (cohort 1, 0.1 mg/kg, n=1): 0 n (%) | Drug-related hypertension, all grades (cohort 1, 0.1 mg/kg, n=1): 0 n (%) | Drug-related hypertension, grade 3 (cohort 1, 0.1 mg/kg, n=1): 0 n (%) | Drug-related nausea, all grades (cohort 1, 0.1 mg/kg, n=1): 0 n (%) | Drug-related nausea, grade 3 (cohort 1, 0.1 mg/kg, n=1): 0 n (%) | Drug-related oral cavity mucositis, all grades (cohort 1, 0.1 mg/kg, n=1): 0 n (%) | Drug-related oral cavity mucositis, grade 3 (cohort 1, 0.1 mg/kg, n=1): 0 n (%) | Drug-related rash/desquamation, all grades (cohort 1, 0.1 mg/kg, n=1): 0 n (%) | Drug-related rash/desquamation, grade 3 (cohort 1, 0.1 mg/kg, n=1): 0 n (%) | Drug-related vomiting, all grades (cohort 1, 0.1 mg/kg, n=1): 0 n (%) | Drug-related vomiting, grade 3 (cohort 1, 0.1 mg/kg, n=1): 0 n (%) | Any drug-related AE (cohort 2, 0.2 mg/kg, n=3): 3 (100) n (%) | Drug-related AEs of grade 3 (cohort 2, 0.2 mg/kg, n=3): 2 (67) n (%) | Drug-related AEs of grade 4 (cohort 2, 0.2 mg/kg, n=3): 0 n (%) | Drug-related diarrhea, all grades (cohort 2, 0.2 mg/kg, n=3): 2 (67) n (%) | Drug-related diarrhea, grade 3 (cohort 2, 0.2 mg/kg, n=3): 1 (33) n (%) | Drug-related fatigue, all grades (cohort 2, 0.2 mg/kg, n=3): 1 (33) n (%) | Drug-related fatigue, grade 3 (cohort 2, 0.2 mg/kg, n=3): 0 n (%) | Drug-related hyperglycemia, all grades (cohort 2, 0.2 mg/kg, n=3): 1 (33) n (%) | Drug-related hyperglycemia, grade 3 (cohort 2, 0.2 mg/kg, n=3): 0 n (%) | Drug-related hypertension, all grades (cohort 2, 0.2 mg/kg, n=3): 0 n (%) | Drug-related hypertension, grade 3 (cohort 2, 0.2 mg/kg, n=3): 0 n (%) | Drug-related nausea, all grades (cohort 2, 0.2 mg/kg, n=3): 3 (100) n (%) | Drug-related nausea, grade 3 (cohort 2, 0.2 mg/kg, n=3): 0 n (%) | Drug-related oral cavity mucositis, all grades (cohort 2, 0.2 mg/kg, n=3): 1 (33) n (%) | Drug-related oral cavity mucositis, grade 3 (cohort 2, 0.2 mg/kg, n=3): 0 n (%) | Drug-related rash/desquamation, all grades (cohort 2, 0.2 mg/kg, n=3): 0 n (%) | Drug-related rash/desquamation, grade 3 (cohort 2, 0.2 mg/kg, n=3): 0 n (%) | Drug-related vomiting, all grades (cohort 2, 0.2 mg/kg, n=3): 1 (33) n (%) | Drug-related vomiting, grade 3 (cohort 2, 0.2 mg/kg, n=3): 0 n (%) | Any drug-related AE (cohort 3, 0.4 mg/kg, n=3): 2 (67) n (%) | Drug-related AEs of grade 3 (cohort 3, 0.4 mg/kg, n=3): 1 (33) n (%) | Drug-related AEs of grade 4 (cohort 3, 0.4 mg/kg, n=3): 0 n (%) | Drug-related diarrhea, all grades (cohort 3, 0.4 mg/kg, n=3): 0 n (%) | Drug-related diarrhea, grade 3 (cohort 3, 0.4 mg/kg, n=3): 0 n (%) | Drug-related fatigue, all grades (cohort 3, 0.4 mg/kg, n=3): 0 n (%) | Drug-related fatigue, grade 3 (cohort 3, 0.4 mg/kg, n=3): 0 n (%) | Drug-related hyperglycemia, all grades (cohort 3, 0.4 mg/kg, n=3): 1 (33) n (%) | Drug-related hyperglycemia, grade 3 (cohort 3, 0.4 mg/kg, n=3): 0 n (%) | Drug-related hypertension, all grades (cohort 3, 0.4 mg/kg, n=3): 1 (33) n (%) | Drug-related hypertension, grade 3 (cohort 3, 0.4 mg/kg, n=3): 1 (33) n (%) | Drug-related nausea, all grades (cohort 3, 0.4 mg/kg, n=3): 0 n (%) | Drug-related nausea, grade 3 (cohort 3, 0.4 mg/kg, n=3): 0 n (%) | Drug-related oral cavity mucositis, all grades (cohort 3, 0.4 mg/kg, n=3): 0 n (%) | Drug-related oral cavity mucositis, grade 3 (cohort 3, 0.4 mg/kg, n=3): 0 n (%) | Drug-related rash/desquamation, all grades (cohort 3, 0.4 mg/kg, n=3): 0 n (%) | Drug-related rash/desquamation, grade 3 (cohort 3, 0.4 mg/kg, n=3): 0 n (%) | Drug-related vomiting, all grades (cohort 3, 0.4 mg/kg, n=3): 0 n (%) | Drug-related vomiting, grade 3 (cohort 3, 0.4 mg/kg, n=3): 0 n (%) | Any drug-related AE (cohort 4, 0.8 mg/kg, n=7): 7 (100) n (%) | Drug-related AEs of grade 3 (cohort 4, 0.8 mg/kg, n=7): 4 (57) n (%) | Drug-related AEs of grade 4 (cohort 4, 0.8 mg/kg, n=7): 0 n (%) | Drug-related diarrhea, all grades (cohort 4, 0.8 mg/kg, n=7): 1 (14) n (%) | Drug-related diarrhea, grade 3 (cohort 4, 0.8 mg/kg, n=7): 0 n (%) | Drug-related fatigue, all grades (cohort 4, 0.8 mg/kg, n=7): 0 n (%) | Drug-related fatigue, grade 3 (cohort 4, 0.8 mg/kg, n=7): 0 n (%) | Drug-related hyperglycemia, all grades (cohort 4, 0.8 mg/kg, n=7): 7 (100) n (%)
